The values below come from ChEMBL document CHEMBL1136770, “The pharmacophore of short cationic antibacterial peptides” (2003).

Common to all, as to type: functional
Assay [1] relates to Staphylococcus aureus. As to the kind of experiment: Minimum inhibitory concentration against Staphylococcus aureus. Put shortly:
(§1)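 Broth microdilution, inoculum 2 × 10⁶ cfu/mL, in 1% Bacto Peptone water, overnight at 37 °C. At least three independent dilutions tested in parallel. Gentamicin susceptibility run as internal standard.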

The next assay has as its system Escherichia coli. As to the kind of experiment: Minimum inhibitory concentration against Escherichia coli. Put shortly: as §1
For assay [2], the system named is Staphylococcus aureus. In words: Minimum inhibitory concentration against methicillin-resistant Staphylococcus aureus (ATCC 33591).
Assay [3] concerns Staphylococcus epidermidis. As to the kind of experiment: Minimum inhibitory concentration against methicillin-resistant Staphylococcus epidermidis (ATCC 27626).

In brackets after ≈: the same amount, converted by molar mass. Non-standard residues stand in square brackets, D forms with d. Residues, ends and D or L forms follow the SMILES beside them. *: point of attachment. OBn = c1ccc(CO*)cc1

Consider `NC(=O)[C@H](CCCN=C(N)N)NC(=O)[C@H](Cc1c[nH]c2ccccc12)NC(=O)[C@H](CCCN=C(N)N)NC(=O)[C@@H](N)Cc1c[nH]c2ccccc12` (H-WRWR-NH2), for which the MIC in the assay with Staphylococcus aureus [1] was 200 µg/mL (≈ 285 µM); against Escherichia coli it was greater than 200 µg/mL.

Take H-WRWRWR-NH2: the MIC with Staphylococcus aureus [1] was 7.5 µg/mL; in the assay with Escherichia coli it was 10 µg/mL.

Turning to `NC(N)=NCCC[C@@H](N)C(=O)N[C@H](Cc1c[nH]c2ccccc12)C(=O)OCc1ccccc1`, the MIC is 50 µg/mL (≈ 111 µM) against Staphylococcus aureus [2], 50 µg/mL (≈ 111 µM) with Staphylococcus aureus [1], 20 µg/mL (≈ 44.4 µM) in assay [3] and greater than 200 µg/mL against Escherichia coli.

For `NC(=O)[C@H](CCCN=C(N)N)NC(=O)[C@H](Cc1c[nH]c2ccccc12)NC(=O)[C@H](Cc1c[nH]c2ccccc12)NC(=O)[C@@H](N)CCCN=C(N)N` (H-RWWR-NH2), the results for the MIC in the assay with Staphylococcus aureus [1] and against Escherichia coli were 100 µg/mL (≈ 142 µM) and greater than 200 µg/mL, respectively.

For `NC(N)=NCCC[C@@H](NC(=O)[C@H](N)Cc1c[nH]c2ccccc12)C(=O)N[C@H](Cc1c[nH]c2ccccc12)C(=O)OCc1ccccc1`, the MIC was 5 µg/mL (≈ 7.85 µM) against Staphylococcus aureus [2], 5 µg/mL (≈ 7.85 µM) against Staphylococcus aureus [1], 5 µg/mL (≈ 7.85 µM) in assay [3] and 75 µg/mL (≈ 118 µM) against Escherichia coli.

Regarding `COC(=O)[C@H](CCCN=C(N)N)NC(=O)[C@H](Cc1c[nH]c2ccccc12)NC(=O)[C@H](Cc1c[nH]c2ccccc12)NC(=O)[C@@H](N)CCCN=C(N)N` (H-RWWR-OMe), the MIC in the assay on Staphylococcus aureus [2] was 50 µg/mL (≈ 69.7 µM); in the assay on Staphylococcus aureus [1] it was 75 µg/mL (≈ 105 µM); in assay [3], 15 µg/mL (≈ 20.9 µM); against Escherichia coli, greater than 200 µg/mL.

Consider `NC(=O)[C@H](CCCN=C(N)N)NC(=O)[C@H](Cc1c[nH]c2ccccc12)NC(=O)[C@@H](N)CCCN=C(N)N` (H-Arg-Trp-Arg-NH2), for which the MIC with Staphylococcus aureus [1] and against Escherichia coli was greater than 200 µg/mL in each case.

As for `NC(=O)[C@H](Cc1c[nH]c2ccccc12)NC(=O)[C@H](CCCN=C(N)N)NC(=O)[C@@H](N)Cc1c[nH]c2ccccc12` (H-Trp-Arg-Trp-NH2), the MIC against Staphylococcus aureus [1] is 100 µg/mL (≈ 183 µM); against Escherichia coli, greater than 200 µg/mL.

Regarding `NC(N)=NCCC[C@H](N)C(=O)N[C@@H](Cc1c[nH]c2ccccc12)C(=O)OCc1ccccc1`, the MIC with Staphylococcus aureus [2] was 15 µg/mL (≈ 33.3 µM); against Staphylococcus aureus [1], 15 µg/mL (≈ 33.3 µM); in assay [3] it was 10 µg/mL (≈ 22.2 µM); against Escherichia coli it was greater than 200 µg/mL.

As for `N=C(N)NCCC[C@H](NC(=O)C1CCCCC1)C(=O)N[C@@H](Cc1c[nH]c2ccccc12)C(=O)OCc1ccccc1`, the values for the MIC with Staphylococcus aureus [1] and against Escherichia coli were 25 µg/mL (≈ 44.6 µM) and 200 µg/mL (≈ 357 µM), respectively.

For `NC(N)=NCCC[C@H](NC(=O)[C@@H](N)Cc1c[nH]c2ccccc12)C(=O)N[C@@H](Cc1c[nH]c2ccccc12)C(=O)OCc1ccccc1`, the MIC with Staphylococcus aureus [2] is 5 µg/mL (≈ 7.85 µM); against Staphylococcus aureus [1], 5 µg/mL (≈ 7.85 µM); in assay [3], 5 µg/mL (≈ 7.85 µM); against Escherichia coli it was 75 µg/mL (≈ 118 µM).

`NC(N)=NCCC[C@H](NC(=O)[C@H](N)Cc1c[nH]c2ccccc12)C(=O)N[C@@H](Cc1c[nH]c2ccccc12)C(=O)OCc1ccccc1`: the MIC was determined as 20 µg/mL (≈ 31.4 µM) against Staphylococcus aureus [2], 20 µg/mL (≈ 31.4 µM) in the assay on Staphylococcus aureus [1], 10 µg/mL (≈ 15.7 µM) in assay [3] and 75 µg/mL (≈ 118 µM) against Escherichia coli.

For `COC(=O)[C@H](CCCN=C(N)N)NC(=O)[C@H](Cc1c[nH]c2ccccc12)NC(=O)C1CCCCC1`, the MIC against Staphylococcus aureus [1] and with Escherichia coli was greater than 200 µg/mL each time.

Take H-WWRRRW-NH2: the minimal inhibitory concentration (MIC) in the assay with Staphylococcus aureus [1] came to 10 µg/mL; in the assay on Escherichia coli, 25 µg/mL.

In the case of `COC(=O)[C@H](CCCN=C(N)N)NC(=O)[C@@H](N)Cc1c[nH]c2ccccc12` (H-Trp-Arg-OMe), the MIC (with Staphylococcus aureus [2]; in the assay with Staphylococcus aureus [1]; in assay [3]; against Escherichia coli) was greater than 200 µg/mL in each case.

For `NC(N)=NCCC[C@H](N)C(=O)N[C@@H](Cc1ccccc1)C(=O)OCc1ccccc1`, the MIC in the assay with Staphylococcus aureus [2] is 200 µg/mL (≈ 486 µM); in the assay on Staphylococcus aureus [1], 200 µg/mL (≈ 486 µM); in assay [3] it was 75 µg/mL (≈ 182 µM); against Escherichia coli, greater than 200 µg/mL.

For `NCCCC[C@H](N)C(=O)N[C@@H](Cc1c[nH]c2ccccc12)C(=O)OCc1ccccc1` (H-Lys-Trp-OBn), the MIC was 25 µg/mL (≈ 59.2 µM) with Staphylococcus aureus [2], 50 µg/mL (≈ 118 µM) in the assay on Staphylococcus aureus [1], 25 µg/mL (≈ 59.2 µM) in assay [3] and greater than 200 µg/mL with Escherichia coli.

As for `NC(N)=NCCC[C@H](NC(=O)[C@@H](N)Cc1ccccc1)C(=O)OCc1ccccc1` (H-Phe-Arg-OBn), the MIC against Staphylococcus aureus [2] is 200 µg/mL (≈ 486 µM); in the assay on Staphylococcus aureus [1] it was greater than 200 µg/mL; in assay [3] it was 200 µg/mL (≈ 486 µM); in the assay with Escherichia coli it was greater than 200 µg/mL.

With `NCCCC[C@H](N)C(=O)N[C@H](Cc1c[nH]c2ccccc12)C(=O)OCc1ccccc1` (H-Lys-[dW]-OBn), the MIC in the assay with Staphylococcus aureus [2] is 50 µg/mL (≈ 118 µM); in the assay with Staphylococcus aureus [1] it was 75 µg/mL (≈ 178 µM); in assay [3], 25 µg/mL (≈ 59.2 µM); with Escherichia coli it was greater than 200 µg/mL.

Turning to H-WRWRW-NH2, the MIC against Staphylococcus aureus [1] was found to be 10 µg/mL; against Escherichia coli it was 15 µg/mL.

For H-RRRWWW-NH2, the MIC with Staphylococcus aureus [1] and in the assay with Escherichia coli was 5 µg/mL each time.

Take H-RWRWRW-NH2: the MIC with Staphylococcus aureus [1] and in the assay on Escherichia coli was 5 µg/mL each time.

For `NC(N)=NCCC[C@H](NC(=O)[C@H](Cc1c[nH]c2ccccc12)NC(=O)[C@@H](N)CCCN=C(N)N)C(=O)N[C@@H](Cc1c[nH]c2ccccc12)C(=O)OCc1ccccc1`, the MIC against Staphylococcus aureus [2] stood at 2.5 µg/mL (≈ 3.15 µM); in the assay with Staphylococcus aureus [1], 2.5 µg/mL (≈ 3.15 µM); in assay [3], 2.5 µg/mL (≈ 3.15 µM); in the assay with Escherichia coli it was 50 µg/mL (≈ 63.1 µM).

In the case of H-RWWWRR-NH2, the MIC against Staphylococcus aureus [1] is 5 µg/mL; in the assay with Escherichia coli, 25 µg/mL.

As for `COC(=O)[C@H](CCCN=C(N)N)NC(=O)[C@H](Cc1c[nH]c2ccccc12)NC(=O)[C@H](CCCN=C(N)N)NC(=O)[C@@H](N)Cc1c[nH]c2ccccc12` (H-WRWR-OMe), the MIC was 100 µg/mL (≈ 139 µM) against Staphylococcus aureus [2], greater than 200 µg/mL in the assay on Staphylococcus aureus [1], 75 µg/mL (≈ 105 µM) in assay [3] and greater than 200 µg/mL in the assay with Escherichia coli.

In the case of H-WRYRW-NH2, the values for the MIC against Staphylococcus aureus [1] and with Escherichia coli were 50 µg/mL and 100 µg/mL, respectively.

`COC(=O)[C@H](CCCN=C(N)N)NC(=O)[C@H](Cc1c[nH]c2ccccc12)NC(=O)Cc1c[nH]c2ccccc12`: the MIC against Staphylococcus aureus [1] and in the assay on Escherichia coli was 200 µg/mL (≈ 376 µM) each time.

For `N=C(N)NCCC[C@H](NC(=O)Cc1c[nH]c2ccccc12)C(=O)N[C@@H](Cc1c[nH]c2ccccc12)C(=O)OCc1ccccc1`, the MIC in the assay on Staphylococcus aureus [1] was 20 µg/mL (≈ 32.9 µM); in the assay with Escherichia coli, 150 µg/mL (≈ 247 µM).

On to `NCCCC[C@@H](N)C(=O)N[C@@H](Cc1c[nH]c2ccccc12)C(=O)OCc1ccccc1` (H-[dK]-Trp-OBn), for which the MIC against Staphylococcus aureus [2] is 50 µg/mL (≈ 118 µM); with Staphylococcus aureus [1], 75 µg/mL (≈ 178 µM); in assay [3] it was 25 µg/mL (≈ 59.2 µM); with Escherichia coli it was greater than 200 µg/mL.

With `NC(N)=NCCC[C@H](N)C(=O)N[C@@H](Cc1c[nH]c2ccccc12)C(=O)N[C@H](CCCN=C(N)N)C(=O)N[C@H](Cc1c[nH]c2ccccc12)C(=O)OCc1ccccc1`, the MIC in the assay with Staphylococcus aureus [2] is 2.5 µg/mL (≈ 3.15 µM); against Staphylococcus aureus [1], 5 µg/mL (≈ 6.31 µM); in assay [3], 2.5 µg/mL (≈ 3.15 µM); in the assay with Escherichia coli it was 75 µg/mL (≈ 94.6 µM).

Regarding `NC(N)=NCCC[C@H](NC(=O)[C@@H](N)Cc1c[nH]c2ccccc12)C(=O)OCc1ccccc1` (H-Trp-Arg-OBn), the MIC in the assay with Staphylococcus aureus [2] is 75 µg/mL (≈ 166 µM); in the assay on Staphylococcus aureus [1], 200 µg/mL (≈ 444 µM); in assay [3], 75 µg/mL (≈ 166 µM); with Escherichia coli it was greater than 200 µg/mL.

In the case of `COC(=O)[C@H](CCCN=C(N)N)NC(=O)[C@H](Cc1c[nH]c2ccccc12)NC(=O)[C@@H](N)Cc1c[nH]c2ccccc12` (H-Trp-Trp-Arg-OMe), the MIC against Staphylococcus aureus [2] is 200 µg/mL (≈ 357 µM); in the assay on Staphylococcus aureus [1], greater than 200 µg/mL; in assay [3], 100 µg/mL (≈ 178 µM); in the assay with Escherichia coli, greater than 200 µg/mL.

Consider H-WRWRY-NH2, for which the MIC against Staphylococcus aureus [1] came out at 50 µg/mL; in the assay with Escherichia coli it was 100 µg/mL.

Turning to `NC(N)=NCCC[C@H](N)C(=O)N[C@H](Cc1c[nH]c2ccccc12)C(=O)OCc1ccccc1`, the MIC is 50 µg/mL (≈ 111 µM) against Staphylococcus aureus [2], 50 µg/mL (≈ 111 µM) against Staphylococcus aureus [1], 25 µg/mL (≈ 55.5 µM) in assay [3] and greater than 200 µg/mL with Escherichia coli.

For H-RWRWR-NH2, the minimal inhibitory concentration (MIC) came out at 25 µg/mL in the assay with Staphylococcus aureus [1] and 200 µg/mL in the assay on Escherichia coli.

On to `NC(=O)[C@H](Cc1c[nH]c2ccccc12)NC(=O)[C@H](CCCN=C(N)N)NC(=O)[C@H](CCCN=C(N)N)NC(=O)[C@@H](N)Cc1c[nH]c2ccccc12` (H-WRRW-NH2), for which the results for the MIC in the assay with Staphylococcus aureus [1] and with Escherichia coli were 200 µg/mL (≈ 285 µM) and greater than 200 µg/mL, respectively.

Consider `NC(N)=NCCC[C@@H](N)C(=O)N[C@@H](Cc1c[nH]c2ccccc12)C(=O)OCc1ccccc1`, for which the MIC with Staphylococcus aureus [2] was 25 µg/mL (≈ 55.5 µM); with Staphylococcus aureus [1] it was 25 µg/mL (≈ 55.5 µM); in assay [3] it was 25 µg/mL (≈ 55.5 µM); against Escherichia coli, greater than 200 µg/mL.

Usually MIC stands for the lowest concentration found to suppress growth. A high value points to weaker potency.
